target: Serine/threonine-protein phosphatase PP1-gamma catalytic subunit (Homo sapiens, UniProt P36873); experiment: Inhibition of PP1gamma by firefly bioluminescence assay
In short: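 Recombinant PP1c (E. coli-expressed), concentration set by titration, diluted to 40 nM in Tris–HCl (pH 8.43) with 0.15% BSA and 4.0 mM DTT (DTT omitted for disulfide-containing probes). Inhibitor diacid (0–40 µM stock dilutions; 0–10 µM in assay) premixed with enzyme. Luciferin phosphate (40 µM, 5 µL) is added. After 6 min, released luciferin is read on an immobilized-luciferase column with photon counting, in triplicate. Ki is fitted with a tight-binding model.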

Sequence of Serine/threonine-protein phosphatase PP1-gamma catalytic subunit (P36873 whole entry): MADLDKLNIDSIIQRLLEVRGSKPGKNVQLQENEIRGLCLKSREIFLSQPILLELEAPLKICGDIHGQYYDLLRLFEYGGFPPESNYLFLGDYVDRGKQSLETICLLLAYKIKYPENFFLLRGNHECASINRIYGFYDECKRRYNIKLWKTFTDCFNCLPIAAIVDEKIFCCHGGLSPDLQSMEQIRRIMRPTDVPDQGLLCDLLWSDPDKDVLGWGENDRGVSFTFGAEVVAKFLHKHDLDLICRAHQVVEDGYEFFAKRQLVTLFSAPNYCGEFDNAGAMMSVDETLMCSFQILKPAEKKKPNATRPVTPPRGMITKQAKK

Row | SMILES | Ki
1 | COc1cc(C2(C(F)(F)F)N=N2)ccc1C(=O)NCCNC(=O)CO/N=C(\C)[C@@H](C)CC[C@@H]1O[C@@]2(CC[C@H]1C)CC[C@H](C)[C@H]([C@H](C)CC[C@H](O)[C@H](C)C(=O)C[C@@H](O)[C@H](OC)[C@H](OC(=O)C[C@@H](O)/C(C(=O)O)=C(\C)C(=O)O)C(C)C)O2 | 213 nM
2 | CO[C@@H]([C@H](O)CC(=O)[C@@H](C)[C@@H](O)CC[C@@H](C)[C@@H]1O[C@]2(CC[C@@H](C)[C@H](CC[C@H](C)C(C)=O)O2)CC[C@@H]1C)[C@H](OC(=O)C[C@@H](O)/C(C(=O)O)=C(\C)C(=O)O)C(C)C [TAUTOMYCIN DIACID] | 4.5 nM
3 | CO[C@@H]([C@H](O)CC(=O)[C@@H](C)[C@@H](O)CC[C@@H](C)[C@@H]1O[C@]2(CC[C@@H](C)[C@H](CC[C@H](C)/C(C)=N\OCC(=O)NCCNC(=O)c3ccc(F)c(N=[N+]=[N-])c3)O2)CC[C@@H]1C)[C@H](OC(=O)C[C@@H](O)/C(C(=O)O)=C(\C)C(=O)O)C(C)C | 8.4 nM
4 | CO[C@@H]([C@H](O)CC(=O)[C@@H](C)[C@@H](O)CC[C@@H](C)[C@@H]1O[C@]2(CC[C@@H](C)[C@H](CC[C@H](C)/C(C)=N/OCC(=O)NCCCNC(=O)c3ccc(F)c(N=[N+]=[N-])c3)O2)CC[C@@H]1C)[C@H](OC(=O)C[C@@H](O)/C(C(=O)O)=C(\C)C(=O)O)C(C)C | 3.4 nM
5 | CO[C@@H]([C@H](O)CC(=O)[C@@H](C)[C@@H](O)CC[C@@H](C)[C@@H]1O[C@]2(CC[C@@H](C)[C@H](CC[C@H](C)/C(C)=N\OCC(=O)NCCSSCCNC(=O)c3ccc(F)c(N=[N+]=[N-])c3)O2)CC[C@@H]1C)[C@H](OC(=O)C[C@@H](O)/C(C(=O)O)=C(\C)C(=O)O)C(C)C | 23.9 nM
6 | CO[C@@H]([C@H](O)CC(=O)[C@@H](C)[C@@H](O)CC[C@@H](C)[C@@H]1O[C@]2(CC[C@@H](C)[C@H](CC[C@H](C)/C(C)=N/OCC(=O)Nc3cccc(C(=O)c4ccccc4)c3)O2)CC[C@@H]1C)[C@H](OC(=O)C[C@@H](O)/C(C(=O)O)=C(\C)C(=O)O)C(C)C | 8 nM
7 | CO[C@@H]([C@H](O)CC(=O)[C@@H](C)[C@@H](O)CC[C@@H](C)[C@@H]1O[C@]2(CC[C@@H](C)[C@H](CC[C@H](C)/C(C)=N/OCC(=O)NCCSSCCNC(=O)c3ccc(F)c(N=[N+]=[N-])c3)O2)CC[C@@H]1C)[C@H](OC(=O)C[C@@H](O)/C(C(=O)O)=C(\C)C(=O)O)C(C)C | 19.6 nM

Further molecules by falling Ki, results first:

Row | Ki | SMILES
8 | 49.7 nM | COc1cc(C2(C(F)(F)F)N=N2)ccc1C(=O)NCCNC(=O)CO/N=C(/C)[C@@H](C)CC[C@@H]1O[C@@]2(CC[C@H]1C)CC[C@H](C)[C@H]([C@H](C)CC[C@H](O)[C@H](C)C(=O)C[C@@H](O)[C@H](OC)[C@H](OC(=O)C[C@@H](O)/C(C(=O)O)=C(\C)C(=O)O)C(C)C)O2
9 | 32.5 nM | CO[C@@H]([C@H](O)CC(=O)[C@@H](C)[C@@H](O)CC[C@@H](C)[C@@H]1O[C@]2(CC[C@@H](C)[C@H](CC[C@H](C)/C(C)=N\OCC(=O)Nc3cccc(C(=O)c4ccccc4)c3)O2)CC[C@@H]1C)[C@H](OC(=O)C[C@@H](O)/C(C(=O)O)=C(\C)C(=O)O)C(C)C
10 | 17.3 nM | CO[C@@H]([C@H](O)CC(=O)[C@@H](C)[C@@H](O)CC[C@@H](C)[C@@H]1O[C@]2(CC[C@@H](C)[C@H](CC[C@H](C)/C(C)=N/OCC(=O)NCCNC(=O)c3ccc(F)c(N=[N+]=[N-])c3)O2)CC[C@@H]1C)[C@H](OC(=O)C[C@@H](O)/C(C(=O)O)=C(\C)C(=O)O)C(C)C
